Data on 35 compounds can be found in ChEMBL document CHEMBL1134462, “Toward a rational design of peptide inhibitors of ribonucleotide reductase: structure-function and modeling studies” (J Med Chem, 2001).

Non-standard residues stand in square brackets, D forms with d. Residues, ends and D or L forms follow the SMILES beside them. aThr = C[C@H](O)[C@H](N)C(=O)O

The first assay can be described thus: Relative binding affinity evaluated against mouse Ribonucleotide Reductase (RR). The method, boiled down:
(§1)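 Competition of free ligand with column-bound FTLDADF (Sepharose mixed ~60:40 with underivatized Sepharose) for mouse R1. mR1 (4.4 μM) premixed with ligand (typically 100 μM) in 50 mM Tris pH 8.5, 10 mM DTT, 100 μM dTTP, held 30 min on spin column, then centrifuged. Eluted R1 measured by Bradford assay, duplicates; Kd derived from elution versus no-ligand control, expressed relative to AcFTLDADF standard.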
Compound `CC(=O)N[C@@H](Cc1ccccc1)C(=O)N[C@H](C(=O)N[C@@H](CC(C)C)C(=O)N[C@@H](CC(=O)O)C(=O)N[C@@H](C)C(=O)N[C@@H](CC(=O)O)C(=O)N[C@@H](Cc1ccc(Cl)cc1)C(=O)O)[C@H](C)O` had a Relative Ki of 3.2.

Compound `CC(=O)N[C@@H](Cc1ccc(O)cc1)C(=O)N[C@H](C(=O)N[C@@H](CC(C)C)C(=O)N[C@@H](CC(=O)O)C(=O)N[C@@H](C)C(=O)N[C@@H](CC(=O)O)C(=O)N[C@@H](Cc1ccccc1)C(=O)O)[C@H](C)O` came in with a Relative Ki of 15.

`CC(C)C[C@H](NC(=O)[C@@H](NC(=O)[C@@H](N)Cc1ccccc1)[C@H](C)O)C(=O)N[C@@H](CC(=O)O)C(=O)N[C@@H](C)C(=O)N[C@@H](CC(=O)O)C(=O)N[C@@H](Cc1ccccc1)C(=O)O` (H-F[aThr]LDADF-OH) came in with a Relative Ki above 40.

As to `CC(=O)N[C@@H](Cc1ccccc1)C(=O)N[C@H](C(=O)N[C@@H](CC(C)C)C(=O)N[C@@H](CC(=O)O)C(=O)N[C@@H](C)C(=O)N[C@@H](CC(=O)O)C(=O)N[C@@H](CC(C)C)C(=O)O)[C@H](C)O` (Ac-F[aThr]LDADL-OH), the Relative Ki was above 35.

Regarding `CC(=O)N[C@@H](Cc1ccccc1)C(=O)N[C@H](C(=O)N[C@@H](CC(C)C)C(=O)N[C@@H](CC(=O)O)C(=O)N[C@@H](C)C(=O)N[C@@H](CC(=O)O)C(=O)N[C@@H](Cc1ccccc1)C(=O)N[C@@H](C)C(=O)N[C@@H](C)C(=O)O)[C@H](C)O` (Ac-F[aThr]LDADFAA-OH), the Relative Ki was above 35.

A further assay can be described thus: Relative dissociation constant evaluated against mouse Ribonucleotide Reductase (RR). The method, boiled down: as §1
In turn, `CC(=O)N[C@@H](Cc1ccccc1)C(=O)N[C@H](C(=O)N[C@@H](CC(C)C)C(=O)N[C@@H](CC(=O)O)C(=O)N[C@@H](C)C(=O)N[C@@H](CC(=O)O)C(=O)N[C@@H](Cc1ccc(Cl)cc1)C(=O)O)[C@H](C)O` yielded a Relative Kd of 3.1.

Take `CC(=O)N[C@@H](Cc1ccccc1)C(=O)N[C@H](C(=O)N[C@@H](CC(C)C)C(=O)N[C@@H](CC(=O)O)C(=O)N[C@@H](C)C(=O)N[C@@H](CC(=O)O)C(=O)N[C@@H](Cc1c[nH]c2ccccc12)C(=O)O)[C@H](C)O`: the Relative Kd worked out at 10.

Take `CC(=O)N[C@@H](Cc1ccccc1)C(=O)N[C@H](C(=O)N[C@@H](CC(C)C)C(=O)N[C@@H](CC(=O)O)C(=O)N[C@@H](C)C(=O)N[C@@H](CC(=O)O)C(=O)N[C@@H](Cc1c(F)c(F)c(F)c(F)c1F)C(=O)O)[C@H](C)O`: the Relative Kd worked out at 16.

As to `CC(C)C[C@H](NC(=O)[C@@H](NC(=O)[C@H](Cc1ccccc1)NC(=O)c1ccnc(-c2cc(C(=O)O)ccn2)c1)[C@H](C)O)C(=O)N[C@@H](CC(=O)O)C(=O)N[C@@H](C)C(=O)N[C@@H](CC(=O)O)C(=O)N[C@@H](Cc1ccccc1)C(=O)O`, the Relative Kd is 0.6.

The compound `CC(=O)N[C@@H](Cc1ccccc1)C(=O)N[C@H](C(=O)N[C@@H](CC(C)C)C(=O)N[C@@H](CC(=O)O)C(=O)N[C@@H](C)C(=O)N[C@@H](CC(=O)O)C(=O)N[C@@H](Cc1ccc(O)cc1)C(=O)O)[C@H](C)O` had a Relative Kd of 24.

As for `CC(=O)N[C@@H](Cc1ccccc1)C(=O)N[C@H](C(=O)N[C@@H](CC(C)C)C(=O)N[C@@H](CC(=O)O)C(=O)N[C@@H](C)C(=O)N[C@@H](CC(=O)O)C(=O)N[C@@H](Cc1ccccc1O)C(=O)O)[C@H](C)O`, the Relative Kd is 26.

The compound `CC(C)C[C@H](NC(=O)[C@@H](NC(=O)[C@H](Cc1ccccc1)NC(=O)c1ccccc1)[C@H](C)O)C(=O)N[C@@H](CC(=O)O)C(=O)N[C@@H](C)C(=O)N[C@@H](CC(=O)O)C(=O)N[C@@H](Cc1ccccc1)C(=O)O` yielded a Relative Kd of 1.9.

Compound `COc1ccccc1C[C@H](NC(=O)[C@H](CC(=O)O)NC(=O)[C@H](C)NC(=O)[C@H](CC(=O)O)NC(=O)[C@H](CC(C)C)NC(=O)[C@@H](NC(=O)[C@H](Cc1ccccc1)NC(C)=O)[C@H](C)O)C(=O)O` gave a Relative Kd above 30.

On to `CC(=O)N[C@@H](Cc1ccccc1)C(=O)N[C@H](C(=O)N[C@@H](CC(C)C)C(=O)N[C@@H](CC(=O)O)C(=O)N[C@@H](C)C(=O)N[C@@H](CC(=O)O)C(=O)N[C@@H](Cc1ccc(C)cc1)C(=O)O)[C@H](C)O`, for which the Relative Kd was determined as 4.7.

Take `CC(=O)N[C@@H](Cc1ccccc1)C(=O)N[C@H](C(=O)N[C@@H](CC(C)C)C(=O)N[C@@H](CC(=O)O)C(=O)N[C@@H](C)C(=O)N[C@@H](CC(=O)O)C(=O)N[C@@H](Cc1ccccc1Cl)C(=O)O)[C@H](C)O`: the Relative Kd is 12.

Turning to `CCC(=O)N[C@@H](Cc1ccccc1)C(=O)N[C@H](C(=O)N[C@@H](CC(C)C)C(=O)N[C@@H](CC(=O)O)C(=O)N[C@@H](C)C(=O)N[C@@H](CC(=O)O)C(=O)N[C@@H](Cc1ccccc1)C(=O)O)[C@H](C)O`, the Relative Kd worked out at 6.3.

`CC(C)C[C@H](NC(=O)[C@@H](NC(=O)[C@H](Cc1ccccc1)NC(=O)Cc1ccc([N+](=O)[O-])cc1)[C@H](C)O)C(=O)N[C@@H](CC(=O)O)C(=O)N[C@@H](C)C(=O)N[C@@H](CC(=O)O)C(=O)N[C@@H](Cc1ccccc1)C(=O)O` yielded a Relative Kd of 0.8.

Regarding `COc1cccc(C[C@H](NC(=O)[C@H](CC(=O)O)NC(=O)[C@H](C)NC(=O)[C@H](CC(=O)O)NC(=O)[C@H](CC(C)C)NC(=O)[C@@H](NC(=O)[C@H](Cc2ccccc2)NC(C)=O)[C@H](C)O)C(=O)O)c1`, the Relative Kd amounted to 8.2.

Regarding `CC(=O)N[C@@H](Cc1ccccc1)C(=O)N[C@H](C(=O)N[C@@H](CC(C)C)C(=O)N[C@@H](CC(=O)O)C(=O)N[C@@H](C)C(=O)N[C@@H](CC(=O)O)C(=O)N[C@@H](Cc1cccc(O)c1)C(=O)O)[C@H](C)O`, the Relative Kd came out at 6.3.

In the case of `CC(=O)N[C@@H](Cc1ccccc1)C(=O)N[C@H](C(=O)N[C@@H](CC(C)C)C(=O)N[C@@H](CC(=O)O)C(=O)N[C@@H](C)C(=O)N[C@@H](CC(=O)O)C(=O)N[C@@H](Cc1ccc([N+](=O)[O-])cc1)C(=O)O)[C@H](C)O`, the Relative Kd was above 30.

For the compound `CC(=O)N[C@H](C(=O)N[C@H](C(=O)N[C@@H](CC(C)C)C(=O)N[C@@H](CC(=O)O)C(=O)N[C@@H](C)C(=O)N[C@@H](CC(=O)O)C(=O)N[C@@H](Cc1ccccc1)C(=O)O)[C@H](C)O)c1ccccc1`, the Relative Kd was determined as 6.6.

`COc1ccc(CC(=O)N[C@@H](Cc2ccccc2)C(=O)N[C@H](C(=O)N[C@@H](CC(C)C)C(=O)N[C@@H](CC(=O)O)C(=O)N[C@@H](C)C(=O)N[C@@H](CC(=O)O)C(=O)N[C@@H](Cc2ccccc2)C(=O)O)[C@H](C)O)cc1` came in with a Relative Kd of 0.8.

For the compound `CC(=O)N[C@@H](Cc1ccccc1)C(=O)N[C@H](C(=O)N[C@@H](CC(C)C)C(=O)N[C@@H](CC(=O)O)C(=O)N[C@@H](C)C(=O)N[C@@H](CC(=O)O)C(=O)N[C@@H](Cc1ccccc1F)C(=O)O)[C@H](C)O`, the Relative Kd came out at 2.

`CC(=O)N[C@@H](Cc1ccccc1)C(=O)N[C@H](C(=O)N[C@@H](CC(C)C)C(=O)N[C@@H](CC(=O)O)C(=O)N[C@@H](C)C(=O)N[C@@H](CC(=O)O)C(=O)N[C@H](C(=O)O)c1ccccc1)[C@H](C)O` yielded a Relative Kd of 24.

`CC(C)C[C@H](NC(=O)[C@@H](NC(=O)[C@H](Cc1ccccc1)NC(=O)Cc1ccccc1)[C@H](C)O)C(=O)N[C@@H](CC(=O)O)C(=O)N[C@@H](C)C(=O)N[C@@H](CC(=O)O)C(=O)N[C@@H](Cc1ccccc1)C(=O)O` displayed a Relative Kd of 0.8.

As for `CC(=O)N[C@@H](Cc1ccccc1)C(=O)N[C@H](C(=O)N[C@@H](CC(C)C)C(=O)N[C@@H](CC(=O)O)C(=O)N[C@@H](C)C(=O)N[C@@H](CC(=O)O)C(=O)N[C@H](Cc1ccccc1)C(=O)O)[C@H](C)O`, the Relative Kd was found to be 8.6.

In the case of `CC(=O)N[C@@H](Cc1ccccc1)C(=O)N[C@H](C(=O)N[C@@H](CC(C)C)C(=O)N[C@@H](CC(=O)O)C(=O)N[C@@H](C)C(=O)N[C@@H](CC(=O)O)C(=O)N[C@@H](CCC(N)=O)C(=O)O)[C@H](C)O`, the Relative Kd is above 30.

Regarding `COc1ccc(C[C@H](NC(=O)[C@H](CC(=O)O)NC(=O)[C@H](C)NC(=O)[C@H](CC(=O)O)NC(=O)[C@H](CC(C)C)NC(=O)[C@@H](NC(=O)[C@H](Cc2ccccc2)NC(C)=O)[C@H](C)O)C(=O)O)cc1`, the Relative Kd is 16.

With `CC(=O)N[C@@H](CC(C)C)C(=O)N[C@H](C(=O)N[C@@H](CC(C)C)C(=O)N[C@@H](CC(=O)O)C(=O)N[C@@H](C)C(=O)N[C@@H](CC(=O)O)C(=O)N[C@@H](Cc1ccccc1)C(=O)O)[C@H](C)O` (Ac-L[aThr]LDADF-OH), the Relative Kd is above 30.

Regarding `CC(=O)N[C@H](C(=O)N[C@H](C(=O)N[C@@H](CC(C)C)C(=O)N[C@@H](CC(=O)O)C(=O)N[C@@H](C)C(=O)N[C@@H](CC(=O)O)C(=O)N[C@@H](Cc1ccccc1)C(=O)O)[C@H](C)O)C(C)C`, the Relative Kd is above 30.

In turn, `CC(=O)N[C@@H](C)C(=O)N[C@H](C(=O)N[C@@H](CC(C)C)C(=O)N[C@@H](CC(=O)O)C(=O)N[C@@H](C)C(=O)N[C@@H](CC(=O)O)C(=O)N[C@@H](Cc1ccccc1)C(=O)O)[C@H](C)O` yielded a Relative Kd above 30.

As to `CC(C)C[C@H](NC(=O)[C@@H](NC(=O)[C@H](Cc1ccccc1)NC(=O)OCC1c2ccccc2-c2ccccc21)[C@H](C)O)C(=O)N[C@@H](CC(=O)O)C(=O)N[C@@H](C)C(=O)N[C@@H](CC(=O)O)C(=O)N[C@@H](Cc1ccccc1)C(=O)O`, the Relative Kd worked out at 1.4.

Consider `CCCC(=O)N[C@@H](Cc1ccccc1)C(=O)N[C@H](C(=O)N[C@@H](CC(C)C)C(=O)N[C@@H](CC(=O)O)C(=O)N[C@@H](C)C(=O)N[C@@H](CC(=O)O)C(=O)N[C@@H](Cc1ccccc1)C(=O)O)[C@H](C)O`, for which the Relative Kd was determined as 1.

`CC(=O)N[C@@H](Cc1ccccc1)C(=O)N[C@H](C(=O)N[C@@H](CC(C)C)C(=O)N[C@@H](CC(=O)O)C(=O)N[C@@H](C)C(=O)N[C@@H](CC(=O)O)C(=O)N[C@@H](Cc1ccc(N)cc1)C(=O)O)[C@H](C)O`: the Relative Kd came to 23.

Turning to `CC(=O)N[C@@H](Cc1ccccc1)C(=O)N[C@H](C(=O)N[C@@H](CC(C)C)C(=O)N[C@@H](CC(=O)O)C(=O)N[C@@H](C)C(=O)N[C@@H](CC(=O)O)C(=O)N[C@@H](Cc1ccccc1)C(N)=O)[C@H](C)O`, the Relative Kd is above 30.

Turning to `CC(C)C[C@H](NC(=O)[C@@H](NC(=O)[C@H](Cc1ccccc1)NC=O)[C@H](C)O)C(=O)N[C@@H](CC(=O)O)C(=O)N[C@@H](C)C(=O)N[C@@H](CC(=O)O)C(=O)N[C@@H](Cc1ccccc1)C(=O)O`, the Relative Kd amounted to 2.4.
